Assay [1] addresses T1, Pancreatic triacylglycerol lipase (Homo sapiens) (UniProt P16233).
T1 sequence (whole entry): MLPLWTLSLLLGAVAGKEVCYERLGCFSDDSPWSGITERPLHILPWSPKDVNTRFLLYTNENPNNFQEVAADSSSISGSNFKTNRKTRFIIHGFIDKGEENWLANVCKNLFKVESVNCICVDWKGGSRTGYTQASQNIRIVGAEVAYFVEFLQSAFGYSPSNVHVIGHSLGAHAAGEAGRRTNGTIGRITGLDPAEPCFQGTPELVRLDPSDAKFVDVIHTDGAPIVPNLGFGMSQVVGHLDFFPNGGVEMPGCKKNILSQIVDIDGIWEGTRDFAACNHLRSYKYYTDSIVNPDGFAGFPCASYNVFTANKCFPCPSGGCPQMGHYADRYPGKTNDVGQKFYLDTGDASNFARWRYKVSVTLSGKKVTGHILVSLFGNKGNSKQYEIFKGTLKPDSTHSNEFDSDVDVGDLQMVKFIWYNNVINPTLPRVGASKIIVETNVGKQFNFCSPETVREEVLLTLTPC
The assay is described as follows: Inhibition of human recombinant pancreatic lipase expressed in Pichia pastoris at 200 molar excess compound concentration pre-incubated for 2 hrs with enzyme before substrate addition by pH-stat technique.

In assay [2] the test system is Mycobacterium tuberculosis. Kind of assay: Inhibition of Mycobacterium tuberculosis LipY pre-incubated for 30 mins with enzyme before substrate addition by pH-stat technique. The method in brief:
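Without NaTDC, LipY was incubated 30 min at 25 °C with inhibitor at xI 2–100. Residual activity was determined by pH-stat at 37 °C on TC4 in 2.5 mM Tris-HCl pH 7.5, 300 mM NaCl, 3 mM NaTDC. xI50 was taken from activity versus molar excess. Isopropanol-only controls were run. At least duplicate.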

For assay [3], the target named is T2, Pancreatic lipase-related protein 2 (Cavia porcellus) (UniProt P81139).
T2 sequence (whole entry): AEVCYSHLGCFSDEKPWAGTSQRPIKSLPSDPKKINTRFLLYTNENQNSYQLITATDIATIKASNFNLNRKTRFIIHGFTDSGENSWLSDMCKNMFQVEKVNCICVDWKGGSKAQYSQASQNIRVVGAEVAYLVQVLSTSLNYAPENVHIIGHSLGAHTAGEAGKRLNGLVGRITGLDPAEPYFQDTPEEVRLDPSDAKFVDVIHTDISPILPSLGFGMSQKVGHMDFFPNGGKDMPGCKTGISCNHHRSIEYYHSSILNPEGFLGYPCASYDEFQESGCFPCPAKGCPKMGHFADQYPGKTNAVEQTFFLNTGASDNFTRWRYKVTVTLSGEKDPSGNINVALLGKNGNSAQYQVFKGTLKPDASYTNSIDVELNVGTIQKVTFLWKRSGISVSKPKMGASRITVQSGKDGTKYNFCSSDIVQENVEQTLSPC
The assay is described as follows: Inhibition of guinea pig recombinant PLRP2 expressed in Aspergillus oryzae at 200 molar excess compound concentration pre-incubated for 2 hrs with enzyme before substrate addition by pH-stat technique.

The target in assay [4] is Monoacylglycerol lipase (Mycobacterium tuberculosis H37Rv) (UniProt O07427). Kind of assay: Inhibition of Mycobacterium tuberculosis Rv0183 pre-incubated for 30 mins with enzyme before substrate addition by pH-stat technique. In outline: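 Rv0183 was preincubated 30 min at 25 °C without NaTDC at inhibitor molar excess 2, 4, 20, 40 or 100. Residual monoglyceride lipase activity was measured by pH-stat at 37 °C with MC18 emulsion, pH 8.0, 3 mM NaTDC. xI50 was read from the residual-activity curve. Solvent controls were run. At least duplicate.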
Chain of Monoacylglycerol lipase (Mycobacterium tuberculosis H37Rv) (O07427 whole entry): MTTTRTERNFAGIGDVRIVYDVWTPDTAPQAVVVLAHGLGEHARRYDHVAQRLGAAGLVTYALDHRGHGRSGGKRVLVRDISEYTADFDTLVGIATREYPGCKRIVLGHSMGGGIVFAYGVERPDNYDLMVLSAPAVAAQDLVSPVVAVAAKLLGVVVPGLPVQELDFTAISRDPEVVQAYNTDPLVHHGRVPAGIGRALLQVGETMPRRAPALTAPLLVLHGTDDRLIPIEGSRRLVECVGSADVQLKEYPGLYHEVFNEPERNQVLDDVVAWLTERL

The target of assay [5] is T3, Gastric triacylglycerol lipase (Canis lupus familiaris) (UniProt P80035).
T3 sequence (whole entry): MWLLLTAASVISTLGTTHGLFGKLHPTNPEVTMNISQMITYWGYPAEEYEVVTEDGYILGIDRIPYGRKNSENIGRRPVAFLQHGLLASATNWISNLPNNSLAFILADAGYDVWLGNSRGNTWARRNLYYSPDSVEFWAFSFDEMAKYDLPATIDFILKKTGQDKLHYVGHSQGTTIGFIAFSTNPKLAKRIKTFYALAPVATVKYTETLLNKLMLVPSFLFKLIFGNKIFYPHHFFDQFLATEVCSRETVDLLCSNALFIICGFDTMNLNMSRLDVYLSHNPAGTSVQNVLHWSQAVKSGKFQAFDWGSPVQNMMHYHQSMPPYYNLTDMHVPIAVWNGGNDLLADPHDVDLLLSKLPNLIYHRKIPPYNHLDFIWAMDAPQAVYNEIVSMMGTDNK
Kind of assay: Inhibition of dog recombinant gastric lipase expressed in transgenic maize at 200 molar excess compound concentration pre-incubated for 2 hrs with enzyme before substrate addition by pH-stat technique. The assay is classed as single protein. The following applies: Stomach.

Assay [6] has as its target T4, Cutinase 1 (Fusarium vanettenii) (UniProt P00590).
T4 sequence (whole entry): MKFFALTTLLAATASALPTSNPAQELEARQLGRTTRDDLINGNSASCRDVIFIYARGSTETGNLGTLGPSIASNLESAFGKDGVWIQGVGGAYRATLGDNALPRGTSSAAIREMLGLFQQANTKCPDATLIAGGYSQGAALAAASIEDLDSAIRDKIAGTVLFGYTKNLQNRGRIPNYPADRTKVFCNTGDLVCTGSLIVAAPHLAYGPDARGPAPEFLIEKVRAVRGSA
Kind of assay: Inhibition of Fusarium solani pisi cutinase pre-incubated for 30 mins with enzyme before substrate addition by pH-stat technique. In outline:
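Cutinase was preincubated for 30 min at 25 °C in 2 mM NaTDC, substrate absent, at inhibitor molar excess xI 2, 4, 20, 40 or 100. Residual activity was measured by pH-stat at 37 °C on TC4 emulsion at pH 8.0 with 0.25 mM NaTDC. xI50 is the molar excess giving 50% activity. Isopropanol controls were run. At least duplicate.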

Assay [7] deals with Mycobacterium tuberculosis. Kind of assay: Inhibition of Mycobacterium tuberculosis LipY assessed as covalent bond formation with enzyme serine residue by measuring change in molecular weight of enzyme-compound complexes at 40 molar excess compound concentration pre-incubated for 30 mins with enzyme before substrate addition by MALDI-TOF mass spectrometry method. In outline: (§1)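 Each enzyme was preincubated with the inhibitor for 30 min at 25 °C at xI 40, with the inhibitor taken from a 5 mg/mL isopropanol stock. Intact masses of native and inhibited protein were measured by MALDI-TOF. For tryptic mapping, 5–50 pmol protein was reduced with DTT, alkylated with iodoacetamide and digested overnight at 37 °C.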

Assay [8] concerns Mycobacterium tuberculosis. Kind of assay: Inhibition of Mycobacterium tuberculosis LipY assessed as half inactivation time pre-incubated with enzyme before substrate addition by pH-stat technique. The method in brief:
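LipY was incubated with inhibitor at xI 4 at 25 °C without NaTDC for up to 1 h. At time points, residual activity was titrated by pH-stat at 37 °C on TC4 emulsion in 2.5 mM Tris-HCl pH 7.5, 300 mM NaCl, 3 mM NaTDC. Half-inactivation time came from the curve. Runs were done at least in duplicate.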

Assay [9] deals with Mycobacterium tuberculosis. Kind of assay: Inhibition of Mycobacterium tuberculosis LipY at 40 molar excess compound concentration pre-incubated for 30 mins with enzyme before substrate addition by pH-stat technique.
The target in assay [10] is T4, Cutinase 1 (Fusarium vanettenii). Kind of assay: Inhibition of Fusarium solani pisi cutinase assessed as covalent bond formation with enzyme serine residue by measuring change in molecular weight of enzyme-compound complexes at 40 molar excess compound concentration pre-incubated for 30 mins with enzyme before substrate addition by MALDI-TOF mass spectrometry method. In outline: as §1

Active and inactive are the calls of the source. The rule behind the calls is not given here. Some results are limits rather than exact numbers.

As usually defined, the inhibition is the percentage by which the read-out fell short of the control. For `CCCCCCCCCCCCCCCCCCOP1(=O)CCCC(C(=O)OC)=C(C)O1` (configuration not stated), the inhibition entry in assay [1], in assay [3] and in assay [5] was “inactive” throughout. In addition, the XI50 in [2] turned out to be 0.59 molar excess; in assay [6], 0.95 molar excess. For the same compound, in assay [4], the XI50 result was “inactive”.
In the case of `CCCCCCCCCCCCCCCCOP1(=O)CCCC(C(=O)OC)=C(C)O1` (configuration not stated), the inhibition entry in [1], in assay [3] and in [5] was “inactive” each time. Besides, the XI50 in assay [2] was found to be 0.83 molar excess; in assay [6] it was 0.56 molar excess. In assay [7], the Activity turned out to be 444 Da. The XI50 result in assay [4] is “inactive”. Also, in assay [8], the T1/2 was 9.6 s.
As for `CCCCCC1CCP(=O)(OC)OC(C)=C1C(=O)OC` (racemic), the inhibition in assay [9] is 14%.
For the compound `CCCCCCCCCCCCCCCCCC[C@@H]1CC[P@@](=O)(OC)OC(C)=C1C(=O)OC` (racemic), the inhibition result in assay [1], in [3] and in assay [5] was “inactive” throughout. Besides, the XI50 in [2] amounted to 0.77 molar excess; in [4] it was 3.15 molar excess; in [6], 1.18 molar excess.
Turning to `CCCCCCCCCCCCCCCCCC[C@@H]1CC[P@](=O)(OC)OC(C)=C1C(=O)OC` (racemic), the inhibition result in assay [1], in [3] and in [5] was “inactive” each time. The results for the XI50 in [2], in [4] and in [6] were 7.47 molar excess, over 100 molar excess and 7.26 molar excess, respectively.
As for `CCCCCCCCCCCCCCCC[C@@H]1CC[P@@](=O)(OC)OC(C)=C1C(=O)OC` (racemic), the inhibition result in [1], in assay [3] and in assay [5] was “inactive” in each case. Moreover, the XI50 in [2] was 0.6 molar excess; in assay [4] it was 1.32 molar excess; in [6], 2.54 molar excess.
With `CCCCCCCCCCCCCCCC[C@@H]1CC[P@](=O)(OC)OC(C)=C1C(=O)OC` (racemic), the inhibition entry in assay [1], in [3] and in assay [5] was “inactive” throughout. Further, the results for the XI50 in [2], in assay [4] and in [6] were 3.47 molar excess, over 100 molar excess and 4.43 molar excess, respectively.
For the compound `CCCCCCCCCCCC[C@@H]1CC[P@@](=O)(OC)OC(C)=C1C(=O)OC` (racemic), the inhibition entry in [1], in assay [3] and in assay [5] was “inactive” throughout. Further, the XI50 in assay [2] is 3.46 molar excess; in [4], 5.23 molar excess; in assay [6] it was 2 molar excess.
Take `CCCCCCCCCCCC[C@@H]1CC[P@](=O)(OC)OC(C)=C1C(=O)OC` (racemic): the inhibition entry in [1], in assay [3] and in [5] was “inactive” throughout. In addition, the results for the XI50 in assay [2], in assay [4] and in assay [6] were 6.14 molar excess, 2.44 molar excess and 3.63 molar excess, respectively.
For the compound `CCCCCCCCCC[C@@H]1CC[P@](=O)(OC)OC(C)=C1C(=O)OC` (racemic), the inhibition result in assay [1], in assay [3] and in assay [5] was “inactive” in each case. In addition, the XI50 in assay [2] was determined as 25.8 molar excess; in assay [4], 3.57 molar excess; in [6] it was 14.6 molar excess.
`CCCCC[C@@H]1CC[P@@](=O)(OC)OC(C)=C1C(=O)OC` (racemic): the inhibition result in assay [1], in assay [3] and in assay [5] was “inactive” each time. Also, the figures for the XI50 in assay [2], in assay [4] and in [6] were over 100 molar excess, 2.7 molar excess and 1.42 molar excess, respectively.
Take `CCCCC[C@@H]1CC[P@](=O)(OC)OC(C)=C1C(=O)OC` (racemic): the inhibition entry in [1], in [3] and in assay [5] was “inactive” in each case. Also, the XI50 in assay [2] was over 100 molar excess; in assay [4], 3.79 molar excess; in assay [6], 26.2 molar excess.
Take `COC(=O)C1=C(C)OP(=O)(OC)CCC1` (racemic): the inhibition entry in [1], in [3] and in assay [5] was “inactive” throughout. The figures for the XI50 in assay [2], in assay [4] and in [6] were over 100 molar excess, 30.5 molar excess and 1.39 molar excess, respectively. Further, in [10], the Activity was determined as 233 Da. In assay [9], this compound registered an inhibition of 14%.
Consider `COP1(=O)CCCC(CO)=C(C)O1` (racemic), for which the inhibition entry in assay [1], in assay [3] and in assay [5] was “inactive” each time. Besides, the XI50 result in assay [2] and in assay [4] was “inactive” each time. Further, the XI50 in assay [6] is over 100 molar excess.
For `CO[P@@]1(=O)CC[C@@H]2COC(=O)C2=C(C)O1` (racemic), the inhibition entry in assay [1], in [3] and in [5] was “inactive” each time. Also, the XI50 in assay [2] is over 100 molar excess; in assay [4], 41.6 molar excess; in [6], 4.49 molar excess. This compound also registered an inhibition in assay [9] of 14%.
Take `CO[P@]1(=O)CC[C@@H]2COC(=O)C2=C(C)O1` (racemic): the inhibition result in assay [1], in [3] and in assay [5] was “inactive” each time. For the same compound, the XI50 in [2] is over 100 molar excess; in [4], 43.2 molar excess; in [6], 8.77 molar excess. Besides, the inhibition in [9] amounted to 14%.
